Experimental data from ChEMBL document CHEMBL3808334, “Synthesis and in vitro evaluation of novel triazine analogues as anticancer agents and their interaction studies with bovine serum albumin” (Eur J Med Chem, 2016).

What was measured:
Type in all cases: functional
[1] = Growth inhibition of human HCT15 cells assessed as cell growth at 10^-7 M incubated for 48 hrs by sulforhodamine B assay; details: HCT-15, 48 h, read-out: Activity
In short: (§1)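 Cells seeded at 5,000–40,000/well according to doubling time and preincubated 24 h at 37 °C, 5% CO2. Time-zero plates were TCA-fixed. DMSO concentrate was diluted in medium with 50 µg/ml gentamicin to give five concentrations (10-fold or ½ log steps), then exposed 48 h. Cells were TCA-fixed, stained with 0.4% SRB and read at 515 nm. Percent growth was taken against time-zero and control; GI50, TGI and LC50 derived.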

[2] = Growth inhibition of human OVCAR4 cells assessed as cell growth at 10^-6 M incubated for 48 hrs by sulforhodamine B assay; details: OVCAR-4, 48 h, read-out: Activity
[3] = Growth inhibition of human OVCAR3 cells assessed as cell growth at 10^-5 M incubated for 48 hrs by sulforhodamine B assay; details: OVCAR-3, 48 h, read-out: Activity
[4] = test system: T47D; assay: Growth inhibition of human T47D cells incubated for 48 hrs by sulforhodamine B assay
In short: (§2)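 Cells were plated at 5,000–40,000 per well according to doubling time and preincubated 24 h at 37 °C in 5% CO2; time-zero plates were then TCA-fixed. Five concentrations (10-fold or ½-log dilutions, DMSO stock) were incubated 48 h. Cells were TCA-fixed, stained with 0.4% SRB and read at 515 nm. GI50 was taken where [(Ti−Tz)/(C−Tz)]×100 = 50.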

[5] = Growth inhibition of human SKOV3 cells assessed as cell growth at 10 uM incubated for 48 hrs by sulforhodamine B assay; details: SK-OV-3, 48 h, read-out: Activity
[6] = Growth inhibition of human RPMI8226 cells assessed as cell growth at 10 uM incubated for 48 hrs by sulforhodamine B assay; details: RPMI-8226, 48 h, read-out: Activity
[7] = Growth inhibition of human HL-60(TB) cells assessed as cell growth at 10^-5 M incubated for 48 hrs by sulforhodamine B assay; details: HL-60, 48 h, read-out: Activity
In short: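 Cells plated at 5,000–40,000/well according to doubling time and preincubated 24 h at 37 °C, 5% CO₂, with time-zero plates TCA-fixed. Drugs were kept as DMSO concentrates at 400× the top concentration and diluted in medium with 50 µg/ml gentamicin. Five 10-fold or ½-log dilutions were run for 48 h, followed by SRB staining and A515. Percent growth = (Ti−Tz)/(C−Tz)×100, or (Ti−Tz)/Tz×100 when Ti<Tz.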

[8] = test system: MCF7; assay: Growth inhibition of human MCF7 cells incubated for 48 hrs by sulforhodamine B assay; details: MCF7, 48 h; in short: as §2
[9] = Growth inhibition of human UO31 cells assessed as cell growth at 10^-4 M incubated for 48 hrs by sulforhodamine B assay; details: UO-31, 48 h, read-out: Activity
[10] = Growth inhibition of human HCC2998 cells assessed as cell growth at 10^-8 M incubated for 48 hrs by sulforhodamine B assay; details: HCC 2998, 48 h, read-out: Activity; in short: as §1
[11] = test system: SK-MEL-2; assay: Growth inhibition of human SK-MEL-2 cells assessed as cell growth at 10^-6 M incubated for 48 hrs by sulforhodamine B assay; details: SK-MEL-2, 48 h, read-out: Activity
[12] = Growth inhibition of human Hs 578T cells assessed as cell growth at 10 uM incubated for 48 hrs by sulforhodamine B assay; details: read-out: Activity
[13] = Growth inhibition of human OVCAR4 cells assessed as cell growth at 10^-7 M incubated for 48 hrs by sulforhodamine B assay; details: OVCAR-4, 48 h, read-out: Activity
[14] = test system: CCRF-CEM; assay: Growth inhibition of human CCRF-CEM cells assessed as cell growth at 10^-4 M incubated for 48 hrs by sulforhodamine B assay; details: read-out: Activity
In short: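 Leukemia line in the five-dose format: five concentrations from 10-fold or ½-log serial dilutions. Plated at 5,000–40,000 cells per well, preincubated 24 h, then compound added for 48 h at 37 °C, 5% CO₂. Sulforhodamine B absorbance read at 515 nm. Growth is computed against time-zero (Tz) and control (C) readings; GI₅₀ is where [(Ti−Tz)/(C−Tz)]×100 = 50.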

[15] = Growth inhibition of human OVCAR5 cells incubated for 48 hrs by sulforhodamine B assay; details: OVCAR-5, 48 h; in short: as §2
[16] = test system: SK-MEL-2; assay: Growth inhibition of human SK-MEL-2 cells incubated for 48 hrs by sulforhodamine B assay; details: SK-MEL-2, 48 h; in short: as §2
[17] = test system: NCI/ADR-RES; assay: Growth inhibition of human NCI/ADR-RES cells incubated for 48 hrs by sulforhodamine B assay; in short: as §2
[18] = Growth inhibition of human OVCAR8 cells assessed as cell growth at 10^-6 M incubated for 48 hrs by sulforhodamine B assay; details: OVCAR-8, 48 h, read-out: Activity
[19] = Growth inhibition of human HOP92 cells incubated for 48 hrs by sulforhodamine B assay; details: HOP-92, 48 h; in short: as §1
[20] = Growth inhibition of human MOLT4 cells incubated for 48 hrs by sulforhodamine B assay; details: MOLT-4, 48 h; in short: as §2
[21] = test system: KM12; assay: Growth inhibition of human KM12 cells assessed as cell growth at 10^-6 M incubated for 48 hrs by sulforhodamine B assay; details: KM12, 48 h, read-out: Activity
[22] = Growth inhibition of human DU145 cells assessed as cell growth at 10^-8 M incubated for 48 hrs by sulforhodamine B assay; details: DU-145, 48 h, read-out: Activity; in short: as §1
[23] = test system: MDA-MB-231; assay: Growth inhibition of human MDA-MB-231 cells assessed as cell growth at 10^-4 M incubated for 48 hrs by sulforhodamine B assay; details: MDA-MB-231, 48 h, read-out: Activity
[24] = read-out: LC50 (the source's name)
[25] = read-out: pLC50 (the source's name) (converted)

## c1ccc2[nH]c(-c3ccc(Nc4nc(N5CCCCC5)nc(N5CCOCC5)n4)cc3)nc2c1
[1]
  growth at 0.1 µM: 92%
[2]
  growth at 1 µM: 93%
[3]
  growth at 10 µM: -25%
[4]; read-out: GI50
  GI50: 1.96 µM
[4]; [24]
  CC50: > 100 µM
[4]; read-out: TGI
  TGI: 4.58 µM
[4]; read-out: pGI50 (converted)
  GI50: 1.95 µM
[4]; [25]
  CC50: > 100 µM
[4]; read-out: pTGI (converted)
  TGI: 4.57 µM
[5]
  growth at 10 µM: 22.5%
[6]
  growth at 10 µM: 2.47%
[7]
  growth at 10 µM: -31%
[8]; read-out: GI50
  GI50: 2.4 µM
[8]; [24]
  CC50: > 100 µM
[8]; read-out: TGI
  TGI: 7.9 µM
[8]; read-out: pGI50 (converted)
  GI50: 2.4 µM
[8]; [25]
  CC50: > 100 µM
[8]; read-out: pTGI (converted)
  TGI: 7.94 µM
[9]
  growth at 100 µM: -36%
[10]
  growth at 0.01 µM: 98%
[11]
  growth at 1 µM: 101%
[12]
  growth at 10 µM: -12.6%
[13]
  growth at 0.1 µM: 97%
[14]
  growth at 100 µM: 5%
[15]; read-out: GI50
  GI50: 4.06 µM
[15]; [24]
  CC50: > 100 µM
[15]; read-out: TGI
  TGI: 29.3 µM
[15]; read-out: pGI50 (converted)
  GI50: 4.07 µM
[15]; [25]
  CC50: > 100 µM
[15]; read-out: pTGI (converted)
  TGI: 29.5 µM
[16]; read-out: GI50
  GI50: 2.34 µM
[16]; [24]
  CC50: 25.8 µM
[16]; read-out: TGI
  TGI: 5.36 µM
[16]; read-out: pGI50 (converted)
  GI50: 2.34 µM
[16]; [25]
  CC50: 25.7 µM
[16]; read-out: pTGI (converted)
  TGI: 5.37 µM
[17]; read-out: GI50
  GI50: 4.69 µM
[17]; [24]
  CC50: > 100 µM
[17]; read-out: TGI
  TGI: 55.2 µM
[17]; read-out: pGI50 (converted)
  GI50: 4.68 µM
[17]; [25]
  CC50: > 100 µM
[17]; read-out: pTGI (converted)
  TGI: 55 µM
[18]
  growth at 1 µM: 93%
[19]; read-out: GI50
  GI50: 1.99 µM
[19]; read-out: LC50
  LC50 (concentration killing 50% of starting cells): 9.34 µM
[19]; read-out: TGI
  TGI: 4.32 µM
[19]; read-out: pGI50 (converted)
  GI50: 2 µM
[19]; read-out: pLC50 (converted)
  LC50 (concentration killing 50% of starting cells): 9.33 µM
[19]; read-out: pTGI (converted)
  TGI: 4.37 µM
[20]; read-out: GI50
  GI50: 2.73 µM
[20]; [24]
  CC50: > 100 µM
[20]; read-out: TGI
  TGI: 7.89 µM
[20]; read-out: pGI50 (converted)
  GI50: 2.75 µM
[20]; [25]
  CC50: > 100 µM
[20]; read-out: pTGI (converted)
  TGI: 7.94 µM
[21]
  growth at 1 µM: 93%
[22]
  growth at 0.01 µM: 102%
[23]
  growth at 100 µM: -16%

## c1ccc(-c2nc(Nc3ccc(-c4nc5ccccc5[nH]4)cc3)nc(N3CCOCC3)n2)cc1
[1]
  growth at 0.1 µM: 92%
[2]
  growth at 1 µM: 93%
[3]
  growth at 10 µM: -90%
[4]; read-out: GI50
  GI50: 1.62 µM
[4]; [24]
  CC50: 9.02 µM
[4]; read-out: TGI
  TGI: 3.82 µM
[4]; read-out: pGI50 (converted)
  GI50: 1.62 µM
[4]; [25]
  CC50: 9.12 µM
[4]; read-out: pTGI (converted)
  TGI: 3.8 µM
[5]
  growth at 10 µM: -30.3%
[6]
  growth at 10 µM: -22.6%
[7]
  growth at 10 µM: -44%
[8]; read-out: GI50
  GI50: 0.877 µM
[8]; [24]
  CC50: 8.56 µM
[8]; read-out: TGI
  TGI: 2.85 µM
[8]; read-out: pGI50 (converted)
  GI50: 0.871 µM
[8]; [25]
  CC50: 8.51 µM
[8]; read-out: pTGI (converted)
  TGI: 2.82 µM
[9]
  growth at 100 µM: -76%
[10]
  growth at 0.01 µM: 100%
[11]
  growth at 1 µM: 106%
[12]
  growth at 10 µM: -39.9%
[13]
  growth at 0.1 µM: 103%
[14]
  growth at 100 µM: -36%
[15]; read-out: GI50
  GI50: 2.16 µM
[15]; [24]
  CC50: 7.49 µM
[15]; read-out: TGI
  TGI: 4.02 µM
[15]; read-out: pGI50 (converted)
  GI50: 2.14 µM
[15]; [25]
  CC50: 7.41 µM
[15]; read-out: pTGI (converted)
  TGI: 3.98 µM
[16]; read-out: GI50
  GI50: 1.97 µM
[16]; [24]
  CC50: 6.55 µM
[16]; read-out: TGI
  TGI: 3.59 µM
[16]; read-out: pGI50 (converted)
  GI50: 1.95 µM
[16]; [25]
  CC50: 6.61 µM
[16]; read-out: pTGI (converted)
  TGI: 3.63 µM
[17]; read-out: GI50
  GI50: 1.93 µM
[17]; [24]
  CC50: > 100 µM
[17]; read-out: TGI
  TGI: 5.53 µM
[17]; read-out: pGI50 (converted)
  GI50: 1.95 µM
[17]; [25]
  CC50: > 100 µM
[17]; read-out: pTGI (converted)
  TGI: 5.5 µM
[18]
  growth at 1 µM: 89%
[19]; read-out: GI50
  GI50: 1.38 µM
[19]; read-out: LC50
  LC50 (concentration killing 50% of starting cells): 6.73 µM
[19]; read-out: TGI
  TGI: 3.05 µM
[19]; read-out: pGI50 (converted)
  GI50: 1.38 µM
[19]; read-out: pLC50 (converted)
  LC50 (concentration killing 50% of starting cells): 6.76 µM
[19]; read-out: pTGI (converted)
  TGI: 3.02 µM
[20]; read-out: GI50
  GI50: 1.33 µM
[20]; [24]
  CC50: 9.35 µM
[20]; read-out: TGI
  TGI: 3.53 µM
[20]; read-out: pGI50 (converted)
  GI50: 1.32 µM
[20]; [25]
  CC50: 9.33 µM
[20]; read-out: pTGI (converted)
  TGI: 3.55 µM
[21]
  growth at 1 µM: 85%
[22]
  growth at 0.01 µM: 99%
[23]
  growth at 100 µM: -60%
